Assay outcomes from PubChem BioAssay.
sdo1 growth: restores growth of sdo1-depleted yeast; S. cerevisiae sdo1-depleted JHY4D growth rescue, OD600 30 h; active compounds read high; pdr5 snq2 efflux-pump mutant strain; z-score at 10 µM; actives 0.21% (n = 140,000); AID 817;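 active = z-score above 3 at both the 24 hr and the 30 hr optical density reads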;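 note: z-score against mean and SD of all compound wells on the same plate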
APP 5'UTR act: APP 5'UTR luciferase reporter activation | activation, % at 2 µM | actives 1% (n = 190,000) | SH-SY5Y APP 5'UTR luciferase reporter, luminescence; zero percent = DMSO vehicle wells;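 active = activation above a set limit, based on mean plus 3 SD of controls, cut at about 140% in these data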
NF-kB expr up: NF-kB expression increase, human neuronal cells; NF-kB reporter expression; active compounds read high; fold change at 12.5 µM; actives 1.6% (n = 190,000); in the data active = fold change above about 3.3
FLuc stim CS: firefly luciferase counter-screen for stimulation assays. P08659. ATPlite luciferase biochemical, luminescence, 10 min; 0 = ATP-free wells, 1 = DMSO control. activation factor at 10 µM. 200,000 tested, under 10 active. AID 1027;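 active = luciferase activation factor, scaled between plate controls, of at least 2 with compound at 10 µM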
Target sequence (P08659 whole entry, looked up): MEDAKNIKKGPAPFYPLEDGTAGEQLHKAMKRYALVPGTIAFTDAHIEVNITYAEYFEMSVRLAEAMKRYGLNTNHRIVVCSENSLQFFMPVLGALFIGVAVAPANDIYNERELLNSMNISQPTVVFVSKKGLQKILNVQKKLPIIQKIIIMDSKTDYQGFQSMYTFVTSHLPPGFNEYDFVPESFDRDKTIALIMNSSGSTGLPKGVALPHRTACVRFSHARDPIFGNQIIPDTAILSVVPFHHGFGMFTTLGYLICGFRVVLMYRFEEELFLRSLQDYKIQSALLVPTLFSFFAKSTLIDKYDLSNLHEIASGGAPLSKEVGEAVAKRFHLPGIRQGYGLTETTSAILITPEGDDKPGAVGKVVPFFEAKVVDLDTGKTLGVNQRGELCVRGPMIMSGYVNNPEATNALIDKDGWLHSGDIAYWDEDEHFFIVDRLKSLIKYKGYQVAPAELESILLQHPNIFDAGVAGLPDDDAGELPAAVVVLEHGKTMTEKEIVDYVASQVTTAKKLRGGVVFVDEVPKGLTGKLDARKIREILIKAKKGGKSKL
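Material: Luciferase/luciferin reagent mix; Doses: test compounds dosed from 2 mM stocks in 100% DMSO; Schedule: 10 min incubation after luciferase reagent addition, room temperature; Measured by: luminescence from luciferase reaction; Read-out: luminescence gain marking luciferase activators.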
FLuc inhib CS: Photinus pyralis luciferase inhibition counter-screen; ATPLite firefly luciferase biochemical luminescence, 10 min; AID 1006; inhibition, % at 10 µM; actives 1.5% (n = 200,000); P08659;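 active = inhibition above about 50% when tested at 10 µM, limit read from the data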
STAT1 activator: activators of IFN-gamma induced STAT1 signaling; NIH 3T3 STAT1-luciferase reporter, luminescence; 100% = IFN-gamma alone, no compound; activation (% of control), % at 5.5 µM; actives 2.6% (n = 200,000); AID 932;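 active = activation above the screen-wide mean activation plus 3 SD, cut at about 130% in these data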;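 note: raw ratio to IFN-gamma control signal so 100% means no change and 0% no light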
STAT1 act conf: STAT1 activation, confirmation assay | shares compounds with STAT1 activator | NIH 3T3 STAT1-luciferase reporter, IFN-gamma potentiation, luminescence; 100% = IFN-gamma EC80 alone, no compound | activation (% of control), % at 5.7 µM | actives 97% (n = 1,200) | AID 1262;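 active = activation above a set limit carried over from the earlier primary STAT1 screen, cut at about 140% in these data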;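 note: simple ratio to median IFN-gamma plus DMSO wells so 0% means no light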
NFkB act: activates NF-kappaB, counter-screen to STAT1 activators; shares compounds with STAT1 activator; HEK293T NF-kB luciferase reporter, TNF-alpha stimulated, luminescence; 100% = TNF-alpha with vehicle only; activation (% of control), % at 5.7 µM; actives 43% (n = 1,200); AID 1306;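 active = activation above the mean of solvent-only control wells plus 3 SD, set per campaign, cut at about 130% in these data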;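 note: TNF-alpha given at a submaximal dose yielding about 80% of full reporter signal; values are well signal over median control so 100% means no change and 0% no light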
STAT3 act 2: human STAT3 activation in STAT1 activator counter-screen; activation (% of control), % at 5.7 µM; AID 1316; actives 46% (n = 1,200); shares compounds with STAT1 activator; U3A cells STAT3-luciferase reporter, IL-6, luminescence; cells lack STAT1; 100 = IL-6 alone, no compound effect;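 active = activation above the solvent-only control well mean plus 3 SD, set per plate batch, cut at about 110% in these data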;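 note: 0% = no luminescence and 100% = median IL-6 plus DMSO wells; higher means more STAT3 reporter activation so hits are non-selective activators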
* marks the source's active call; other numbers are inactive results; . = no result shown. Only some compounds are listed: those with a hit (about 4.3% of all), similar ones and a draw of the others.

SMILES	sdo1 growth	APP 5'UTR act	NF-kB expr up	FLuc stim CS	FLuc inhib CS	STAT1 activator	STAT1 act conf	NFkB act	STAT3 act 2
COC(=O)Cc1ccc(NC(=O)c2ccccc2Br)cc1	.	-19	1.2	0.8	20	97	.	.	.
COc1cc(/C=N/NC(=O)c2nc(-c3ccccc3)n(-c3ccccc3)n2)ccc1O	-0.02	-12	0.76	1	-3	103	.	.	.
Oc1ccc(-c2csc(-c3ccccc3)n2)cc1O	-2.5	53	6.3*	0.9	7	151*	166*	109	106
Clc1cccc(-c2cc3nc4c(c(NCc5ccco5)n3n2)CCCC4)c1	-1.9	131	2	0.9	6	154*	242*	145*	113*
O=C(NC(=S)NC1CCSC1=O)c1cccs1 (configuration not stated)	0.31	24	0.87	1	0	100	.	.	.
Clc1ccc(-c2cnn3c(-c4ccncc4)ccnc23)cc1	.	221*	3.6*	0.3	68*	157*	237*	132	109
CCNC(=S)N/N=C(\C)c1ccc(N2CCOCC2)cc1	1.8	-5	1.3	1	-3	107	.	.	.
O=C(CCl)Nc1ccc(N=Nc2ccccc2)cc1	-1.8	31	3.1	0.7	29	124	.	.	.
CCOC(=O)c1ccc(NC(=O)Nc2ncccc2C)cc1	.	50	0.95	0.5	49	123	.	.	.
O=C(Nc1cc2c(oc1=O)CCCC2=O)c1cccc(Cl)c1	-0.21	1	1.3	1.1	-8	110	.	.	.
N#Cc1ccc(NC(=S)NCCN2CCOCC2)cc1	.	13	1.1	1	-3	102	.	.	.
O=C(CCc1nnc(CCCc2ccccc2)o1)NC(C1CC1)C1CC1	.	90	5.8*	1.1	-7	154*	206*	145*	129*
N#Cc1ccccc1S(=O)c1ccccc1C(=O)Nc1ccccc1 (configuration not stated)	.	-9	1.1	1.1	-8	101	.	.	.
CCOc1ccc(C(C)=O)cc1N1C(=O)C2C3C=CC(C3)C2C1=O (configuration not stated)	-0.16	-17	1	1.1	-6	104	.	.	.
O=c1c2ccccc2nc(/C=C/c2ccc([N+](=O)[O-])o2)n1CCCO	-1.9	-23	1	1.1	-5	151*	167*	157*	105
O=C(NC(NCc1cccnc1)C(Cl)(Cl)Cl)c1cccc2ccccc12 (configuration not stated)	-0.96	2	0.98	1.1	-6	108	.	.	.
Cc1ccc(Nc2ncnc3c2oc2ccccc23)cc1	-1.8	152*	5.4*	0.9	9	171*	231*	155*	117*
O=c1cc(-c2ccc(O)cc2)oc2ccccc12	.	39	2.6	0.9	11	154*	154*	118	125*
O=[N+]([O-])c1ccc(N2CCN(C(=S)Nc3ccc(F)cc3F)CC2)cc1	.	4	0.77	1	-1	79	.	.	.
Cc1cnc(NC(=O)C2CCCO2)s1 (configuration not stated)	1.4	16	1.1	1.1	-6	102	.	.	.
CC(c1c(O)c2ccccc2[nH]c1=O)C1(C)CCC(O)C(C)(C)O1 (configuration not stated)	.	-13	1.2	1.1	-10	98	.	.	.
CCCCc1nnc(NC(=O)C=C(C)C)s1	-0.1	14	1.4	1	0	100	.	.	.
Cc1cccc(N=Nc2c(C)nn(-c3ccccc3)c2N)c1C	-0.5	42	1.2	1	-4	91	.	.	.
Cc1ccc(/C=N/N=C/c2ccc(C)s2)s1	0.2	178*	10*	0.3	74*	177*	238*	120	99
COc1cccc(NC(=O)/C=C/c2ccccc2[N+](=O)[O-])c1	-0.15	138*	3.6*	0.8	23	154*	177*	137*	117*
SMILES	sdo1 growth	APP 5'UTR act	NF-kB expr up	FLuc stim CS	FLuc inhib CS	STAT1 activator	STAT1 act conf	NFkB act	STAT3 act 2
COc1cnc(-c2ccccc2)[nH]c1=O	.	14	1.4	1	-2	90	.	.	.
CCOC(=O)c1sc(NC(=O)Nc2ccccc2)cc1C	-0.64	173*	9.5*	0.2	84*	189*	222*	123	107
Cc1cc(N2CCN(C)CC2)ccc1NC(=O)c1c2c(nc3ccccc13)CCN(Cc1ccccc1)C2	.	-13	1.3	1	-3	166*	118	110	115*
Cc1ccc(C23CC4CC(CC(C(=O)OCC(=O)NC5CCS(=O)(=O)C5)(C4)C2)C3)cc1 (configuration not stated)	-0.55	3	1.2	1.1	-5	90	.	.	.
COCCCN=Cc1c(C)[nH]n(-c2ccc(Br)c(C)c2)c1=O	0.12	147*	2.7	0.8	21	165*	250*	122	80
O=c1c2c(nc3cc(-c4ccc(Br)cc4)[nH]n13)CCCC2	.	174*	3.3	0.4	58*	205*	281*	151*	106
O=C(Nc1ncc(Cc2ccccc2Cl)s1)C1CCCO1 (configuration not stated)	-0.6	70	3.9*	0.9	6	151*	166*	134*	149*
c1ccc(-c2cc3nccc(-c4ccccn4)n3n2)cc1	-0.84	100	3.2	0.9	14	160*	188*	135*	117*
COC(=O)c1ccc(COc2ccccc2/C=C(\C#N)C(=O)Nc2ccc(C)cc2)cc1	-0.87	19	1.1	1	4	151*	195*	135*	106
N#CC1=C2SCCN2C(=O)C(C#N)C12CCCCC2 (configuration not stated)	-0.25	6	1	1	-1	99	.	.	.
Cc1ccc(/C=N/NC(=O)c2ccccn2)s1	0.57	122	2.7	0.3	75*	154*	163*	115	96
CNC(=O)c1ccccc1NC(=O)c1c(O)c2c([nH]c1=O)CCCC2	1.2	-3	0.84	0.9	13	106	.	.	.
COc1ccc(-c2cc3ncc(-c4ccccc4)c(N)n3n2)cc1	.	225*	2.7	0.2	79*	156*	198*	126	101
O=C(Nc1cnc2ccccc2c1)c1ccco1	0.19	157*	6.2*	0.8	23	152*	183*	105	90
CC(=O)NNc1nc2ccccc2s1	0.73	1	1.1	1.1	-7	91	.	.	.
